Data as given in ChEMBL document CHEMBL4665791 (J Med Chem, 2020).

What was measured:
[1] = test system: HEK293; experiment: Cytotoxicity against HEK293 cells assessed inhibition of cell proliferation up to 100 uM after 24 hrs by MTT assay; format: cell-based; details: human, hek293, 24 h
How it was run: (§1)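 HEK293T cells in DMEM with 10% FBS and 1% Pen Strep were seeded at 5,000 cells/well and left 24 h at 37 °C, 5% CO2. Compounds were then added as 2-fold dilutions from 100 to 3.13 μM (1% DMSO) for 24 h. MTT was added for 4 h, and formazan was dissolved in acidified isopropanol. A570 was read with 630 nm background subtracted, normalized to DMSO control, and fitted with a four-parameter curve for IC50.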

[2] = Cytotoxicity against human iPSC-derived neurons assessed as decrease in SNAP25 signal; format: tissue-based; details: induced pluripotent stem cell-derived neuron
[3] = Cytotoxicity against human iPSC-derived neurons assessed as effect on cell-rounding; format: tissue-based; details: induced pluripotent stem cell-derived neuron
[4] = test system: HEK293; experiment: Cytotoxicity against HEK293 cells assessed inhibition of cell proliferation after 24 hrs by MTT assay; format: cell-based; details: Homo sapiens, HEK293, 24 h; how it was run: as §1

## CCCCCNC(=O)CC(CC(=O)NO)c1ccc(Cl)cc1Cl (configuration not stated)
[1]
  Activity: Non-Toxic

## CS(=O)(=O)SCCCNC(=O)CC(CC(=O)NO)c1ccc(Cl)cc1Cl (configuration not stated)
[2]
  Activity: Toxic
[1]
  Activity: Non-Toxic
[3]
  Activity: Toxic

## CS(=O)(=O)SCCCCCCNC(=O)CC(CC(=O)NO)c1ccc(Cl)cc1Cl (configuration not stated)
[2]
  Activity: Toxic
[3]
  Activity: Toxic

## CS(=O)(=O)SCCCCCCCN(O)C(=O)/C=C/c1ccc(Cl)cc1Cl
[2]
  Activity: Non-Toxic
[3]
  Activity: Non-Toxic

## CS(=O)(=O)SCCCCCCN(O)C(=O)/C=C/c1ccc(Cl)cc1Cl
[2]
  Activity: Non-Toxic
[4]
  IC50: 60 µM
[3]
  Activity: Non-Toxic

## CS(=O)(=O)SCCCCCNC(=O)CC(CC(=O)NO)c1ccc(Cl)cc1Cl (configuration not stated)
[2]
  Activity: Toxic
[3]
  Activity: Toxic

## CS(=O)(=O)SCCCCCN(O)C(=O)/C=C/c1ccc(Cl)cc1Cl
[2]
  Activity: Non-Toxic
[3]
  Activity: Non-Toxic

## CS(=O)(=O)SCCCCNC(=O)CC(CC(=O)NO)c1ccc(Cl)cc1Cl (configuration not stated)
[2]
  Activity: Toxic
[3]
  Activity: Toxic
